# ChEMBL document CHEMBL5247575 (J Med Chem, 2018)
# Columns and labels:
# Klebsiella pneumoniae [1] = experiment: Synergistic antibacterial activity against Klebsiella pneumoniae 1354/2241 producing KPC-3 assessed as cefepime MIC at 4 ug/ml by broth microdilution method; type: functional; conditions: dose 4 µg/ml
# Summary of the method: (§1)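 Broth microdilution per CLSI guidelines, using custom frozen panels. […] Each partner drug was also tested alone. MICs were run in triplicate and the modal value is reported.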
# Acinetobacter baumannii [2] = experiment: Synergistic antibacterial activity against ADC deleted Acinetobacter baumannii transfected with pWH1266 producing OXA-24/40 assessed as meropenem MIC at 4 ug/ml by broth microdilution method; type: functional; conditions: dose 4 µg/ml
# Klebsiella pneumoniae [3] = experiment: Synergistic antibacterial activity against Klebsiella pneumoniae 977/1916 producing KPC-3 assessed as meropenem MIC at 4 ug/ml by broth microdilution method; type: functional; conditions: dose 4 µg/ml
# Acinetobacter baumannii [4] = experiment: Synergistic antibacterial activity against Acinetobacter baumannii PR448 producing OXA-23 assessed as meropenem MIC at 4 ug/ml by broth microdilution method; type: functional; conditions: dose 4 µg/ml
# Bacteria [5] = experiment: Inhibition of bacteria KPC-2 assessed as second order rate constant K2/K using nitrocefin as substrate
# Summary of the method: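 Steady-state kinetics, 10 mM phosphate-buffered saline pH 7.4. Progress curves recorded with fixed enzyme and nitrocefin and increasing nM inhibitor. Each curve fitted to a time-course equation to give k_obs. k2/K derived from these and corrected for nitrocefin concentration relative to its Km.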
# Bacteria [6] = experiment: Inhibition of bacteria KPC-2 assessed as half life using nitrocefin as substrate
# Acinetobacter baumannii [7] = experiment: Synergistic antibacterial activity against Acinetobacter baumannii PR408 producing OXA-24/40 assessed as cefepime MIC at 4 ug/ml by broth microdilution method; type: functional; conditions: dose 4 µg/ml
# Klebsiella pneumoniae [8] = experiment: Synergistic antibacterial activity against Klebsiella pneumoniae 935/1884 producing KPC-3 assessed as meropenem MIC at 4 ug/ml by broth microdilution method; type: functional; conditions: dose 4 µg/ml
# Klebsiella pneumoniae [9] = experiment: Synergistic antibacterial activity against Klebsiella pneumoniae 729/1679 producing KPC-3 assessed as meropenem MIC at 4 ug/ml by broth microdilution method; type: functional; conditions: dose 4 µg/ml; summary of the method: as §1
# Acinetobacter baumannii [10] = experiment: Synergistic antibacterial activity against Acinetobacter baumannii PR319 producing OXA-23/24/40 assessed as meropenem MIC at 4 ug/ml by broth microdilution method; type: functional; conditions: dose 4 µg/ml
# Klebsiella pneumoniae [11] = experiment: Synergistic antibacterial activity against Klebsiella pneumoniae 1398/2291 producing KPC-3 assessed as cefepime MIC at 4 ug/ml by broth microdilution method; type: functional; conditions: dose 4 µg/ml; summary of the method: as §1
# [12] = Inhibition of bacteria ADC-7 assessed as apparent inhibition constant using nitrocefin as substrate
# Klebsiella pneumoniae [13] = experiment: Synergistic antibacterial activity against Klebsiella pneumoniae 935/1884 producing KPC-3 assessed as cefepime MIC at 4 ug/ml by broth microdilution method; type: functional; conditions: dose 4 µg/ml
# Klebsiella pneumoniae [14] = experiment: Synergistic antibacterial activity against Klebsiella pneumoniae 440/1360 producing KPC-2 assessed as cefepime MIC at 4 ug/ml by broth microdilution method; type: functional; conditions: dose 4 µg/ml; summary of the method: as §1
# Pseudomonas aeruginosa [15] = experiment: Synergistic antibacterial activity against Pseudomonas aeruginosa 715 assessed as meropenem MIC at 4 ug/ml by broth microdilution method; type: functional; conditions: dose 4 µg/ml
# Pseudomonas aeruginosa [16] = experiment: Synergistic antibacterial activity against Pseudomonas aeruginosa 839 assessed as cefepime MIC at 4 ug/ml by broth microdilution method; type: functional; conditions: dose 4 µg/ml
# Klebsiella pneumoniae [17] = experiment: Synergistic antibacterial activity against Klebsiella pneumoniae 1108/1989 producing KPC-3 assessed as meropenem MIC at 4 ug/ml by broth microdilution method; type: functional; conditions: dose 4 µg/ml; summary of the method: as §1
# Bacteria [18] = experiment: Inhibition of bacteria PDC-3 assessed as half life using nitrocefin as substrate
# Klebsiella pneumoniae [19] = experiment: Synergistic antibacterial activity against Klebsiella pneumoniae jefferson 1775 producing OXA-48 assessed as meropenem MIC at 4 ug/ml by broth microdilution method; type: functional; conditions: dose 4 µg/ml
# Escherichia coli [20] = experiment: Synergistic antibacterial activity against Escherichia coli DH10B transfected with pBC SK (-) KPC-2 assessed as cefepime MIC at 4 ug/ml by broth microdilution method; type: functional; conditions: dose 4 µg/ml
# Escherichia coli [21] = experiment: Synergistic antibacterial activity against Escherichia coli DH10B transfected with pBR322-catI-KPC-2 assessed as meropenem MIC at 4 ug/ml by broth microdilution method; type: functional; conditions: dose 4 µg/ml; summary of the method: as §1
# Klebsiella pneumoniae [22] = experiment: Synergistic antibacterial activity against Klebsiella pneumoniae 972/1910 producing KPC-3 assessed as meropenem MIC at 4 ug/ml by broth microdilution method; type: functional; conditions: dose 4 µg/ml
# Acinetobacter baumannii [23] = experiment: Synergistic antibacterial activity against Acinetobacter baumannii PR359 producing OXA-23 assessed as meropenem MIC at 4 ug/ml by broth microdilution method; type: functional; conditions: dose 4 µg/ml
# Acinetobacter baumannii [24] = experiment: Synergistic antibacterial activity against Acinetobacter baumannii PR363 producing OXA-23 assessed as meropenem MIC at 4 ug/ml by broth microdilution method; type: functional; conditions: dose 4 µg/ml
# Acinetobacter baumannii [25] = experiment: Synergistic antibacterial activity against ADC deleted Acinetobacter baumannii assessed as cefepime MIC at 8 ug/ml by broth microdilution method; type: functional; conditions: dose 8 µg/ml
# Klebsiella pneumoniae [26] = experiment: Synergistic antibacterial activity against Klebsiella pneumoniae 935/1884 producing KPC-3 assessed as cefepime MIC at 8 ug/ml by broth microdilution method; type: functional; conditions: dose 8 µg/ml
# Escherichia coli [27] = experiment: Synergistic antibacterial activity against Escherichia coli DH10B transfected with pBR322-catI-KPC-2 assessed as cefepime MIC at 8 ug/ml by broth microdilution method; type: functional; conditions: dose 8 µg/ml; summary of the method: as §1
# Escherichia coli [28] = experiment: Synergistic antibacterial activity against Escherichia coli DH10B transfected with pBC SK (-) KPC-2 assessed as cefepime MIC at 8 ug/ml by broth microdilution method; type: functional; conditions: dose 8 µg/ml
# Acinetobacter baumannii [29] = experiment: Synergistic antibacterial activity against Acinetobacter baumannii PR474 producing OXA-23/24/40 assessed as cefepime MIC at 8 ug/ml by broth microdilution method; type: functional; conditions: dose 8 µg/ml
# Klebsiella pneumoniae [30] = experiment: Synergistic antibacterial activity against Klebsiella pneumoniae CAV 1543 producing OXA-48 assessed as cefepime MIC at 8 ug/ml by broth microdilution method; type: functional; conditions: dose 8 µg/ml
# Klebsiella pneumoniae [31] = experiment: Synergistic antibacterial activity against Klebsiella pneumoniae NY BS producing OXA-232 assessed as cefepime MIC at 8 ug/ml by broth microdilution method; type: functional; conditions: dose 8 µg/ml
# Escherichia coli [32] = experiment: Synergistic antibacterial activity against Escherichia coli DH10B transfected with pBC SK (-) PDC-3 assessed as meropenem MIC at 8 ug/ml by broth microdilution method; type: functional; conditions: dose 8 µg/ml; summary of the method: as §1
# Klebsiella pneumoniae [33] = experiment: Synergistic antibacterial activity against Klebsiella pneumoniae 901/1860 producing KPC-3 assessed as cefepime MIC at 8 ug/ml by broth microdilution method; type: functional; conditions: dose 8 µg/ml
# Escherichia coli [34] = experiment: Synergistic antibacterial activity against Escherichia coli DH10B transfected with pBC SK (-) KPC-2 assessed as meropenem MIC at 8 ug/ml by broth microdilution method; type: functional; conditions: dose 8 µg/ml
# Klebsiella pneumoniae [35] = experiment: Synergistic antibacterial activity against Klebsiella pneumoniae 935/1884 producing KPC-3 assessed as meropenem MIC at 8 ug/ml by broth microdilution method; type: functional; conditions: dose 8 µg/ml
# Klebsiella pneumoniae [36] = experiment: Synergistic antibacterial activity against Klebsiella pneumoniae 1084/1957 producing KPC-3 assessed as cefepime MIC at 8 ug/ml by broth microdilution method; type: functional; conditions: dose 8 µg/ml; summary of the method: as §1
# Acinetobacter baumannii [37] = experiment: Synergistic antibacterial activity against ADC deleted Acinetobacter baumannii transfected with pWH1266 OXA-23 assessed as cefepime MIC at 8 ug/ml by broth microdilution method; type: functional; conditions: dose 8 µg/ml
# Acinetobacter baumannii [38] = experiment: Synergistic antibacterial activity against Acinetobacter baumannii PR319 producing OXA-23/24/40 assessed as cefepime MIC at 8 ug/ml by broth microdilution method; type: functional; conditions: dose 8 µg/ml
# Pseudomonas aeruginosa [39] = experiment: Synergistic antibacterial activity against Pseudomonas aeruginosa 776 assessed as meropenem MIC at 8 ug/ml by broth microdilution method; type: functional; conditions: dose 8 µg/ml
SMILES,MIC (Klebsiella pneumoniae [1]),MIC (Acinetobacter baumannii [2]),MIC (Klebsiella pneumoniae [3]),MIC (Acinetobacter baumannii [4]),T1/2 (Bacteria [6]),MIC (Acinetobacter baumannii [7]),MIC (Klebsiella pneumoniae [8]),MIC (Klebsiella pneumoniae [9]),MIC (Acinetobacter baumannii [10]),MIC (Klebsiella pneumoniae [11]),MIC (Klebsiella pneumoniae [13]),MIC (Klebsiella pneumoniae [14]),MIC (Pseudomonas aeruginosa [16]),MIC (Klebsiella pneumoniae [17]),T1/2 (Bacteria [18]),MIC (Klebsiella pneumoniae [19]),MIC (Escherichia coli [20]),MIC (Escherichia coli [21]),MIC (Klebsiella pneumoniae [22]),MIC (Acinetobacter baumannii [23]),further results
NC(=O)[C@@H]1CC[C@@H]2CN1C(=O)N2OS(=O)(=O)[O-].[Na+] [AVIBACTAM SODIUM],≤ 0.12 µg/mL,> 16 µg/mL,≤ 0.12 µg/mL,> 16 µg/mL,82 min,> 16 µg/mL,≤ 0.12 µg/mL,≤ 0.12 µg/mL,> 16 µg/mL,≤ 0.12 µg/mL,≤ 0.12 µg/mL,≤ 0.12 µg/mL,4 µg/mL,≤ 0.12 µg/mL,14.4 min,≤ 0.12 µg/mL,≤ 0.12 µg/mL,≤ 0.12 µg/mL,≤ 0.12 µg/mL,> 16 µg/mL,K (Bacteria [5]): 1.3 10^4/M/s; Ki [12]: 19 µM; MIC (Pseudomonas aeruginosa [15]): 16 µg/mL; MIC (Acinetobacter baumannii [24]): > 16 µg/mL
O.O=C(NC1CCNCC1)[C@@H]1CC[C@@H]2CN1C(=O)N2OS(=O)(=O)O [RELEBACTAM],≤ 0.12 µg/mL,> 16 µg/mL,≤ 0.12 µg/mL,> 16 µg/mL,46 min,16 µg/mL,≤ 0.12 µg/mL,≤ 0.12 µg/mL,> 16 µg/mL,≤ 0.12 µg/mL,≤ 0.12 µg/mL,1 µg/mL,4 µg/mL,≤ 0.12 µg/mL,12.8 min,2 µg/mL,≤ 0.12 µg/mL,≤ 0.12 µg/mL,≤ 0.12 µg/mL,> 16 µg/mL,K (Bacteria [5]): 2.8 10^4/M/s; MIC (Pseudomonas aeruginosa [15]): 16 µg/mL; MIC (Acinetobacter baumannii [24]): > 16 µg/mL
O=C(NNC(=O)[C@@H]1CC[C@@H]2CN1C(=O)N2OS(=O)(=O)O)[C@@H]1CCCNC1 [ZIDEBACTAM],≤ 0.12 µg/mL,> 16 µg/mL,≤ 0.12 µg/mL,> 16 µg/mL,29 min,8 µg/mL,≤ 0.12 µg/mL,≤ 0.12 µg/mL,> 16 µg/mL,≤ 0.12 µg/mL,≤ 0.12 µg/mL,≤ 0.12 µg/mL,2 µg/mL,≤ 0.12 µg/mL,3.3 min,≤ 0.12 µg/mL,≤ 0.12 µg/mL,≤ 0.12 µg/mL,≤ 0.12 µg/mL,> 16 µg/mL,MIC (Acinetobacter baumannii [25]): 0.5 µg/mL; MIC (Klebsiella pneumoniae [26]): ≤ 0.12 µg/mL; MIC (Escherichia coli [27]): ≤ 0.12 µg/mL; MIC (Escherichia coli [28]): ≤ 0.12 µg/mL; MIC (Acinetobacter baumannii [29]): 8 µg/mL; MIC (Klebsiella pneumoniae [30]): ≤ 0.12 µg/mL; MIC (Klebsiella pneumoniae [31]): ≤ 0.12 µg/mL; MIC (Escherichia coli [32]): ≤ 0.12 µg/mL; MIC (Klebsiella pneumoniae [33]): ≤ 0.12 µg/mL; Ki [12]: 2.3 µM; MIC (Escherichia coli [34]): ≤ 0.12 µg/mL; MIC (Klebsiella pneumoniae [35]): ≤ 0.12 µg/mL; MIC (Klebsiella pneumoniae [36]): ≤ 0.12 µg/mL; MIC (Acinetobacter baumannii [37]): 16 µg/mL; MIC (Acinetobacter baumannii [38]): > 16 µg/mL; MIC (Pseudomonas aeruginosa [39]): 16 µg/mL; MIC (Acinetobacter baumannii [24]): > 16 µg/mL
